Like-named read-outs stand apart in the source and are kept apart here.

As usually defined, the ED50 is the midpoint of the dose-response relation.

Data set [1] deals with mice (carrageenan induced paw edema). As to the kind of experiment: Carrageenan induced paw edema. It counts as in vivo, mouse. The method in brief:
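Male CF-1 mice (20–35 g), n=5 per group. Test compound, ibuprofen (100 mg/kg, positive control) or MC vehicle given i.p. 2 h before intraplantar 25 μl λ-carrageenan; an MC/saline group also included. Both paws measured by caliper at baseline and 0.5, 1, 2, 3, 4, 6, 8 and 24 h. % edema = thickness/baseline. Mean ± s.e.m.; Tukey test.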
A general note: The carrageenan paw model is a standard test of acute inflammation.

Data set [2] relates to mice (acetic-acid induced abdominal constriction). The note with it: cited from earlier work.
The subject of data set [3] is rats with SNL neuropathy. As to the kind of experiment: Spinal nerve ligation. It counts as in vivo. The following applies: rat. Summed up:
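Rats with pre-surgery threshold >15 g underwent L5–L6 spinal nerve ligation under ketamine/xylazine. Test compound at 40, 60 or 80 mg/kg i.p., MC vehicle, or MTMCD positive control, given 7, 14 and 21 days post-surgery. Latin-square design; experimenter blinded. Nine von Frey filaments (0.6–26 g); protected = no response to 15 g. TPE = earliest time of highest mean threshold.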

A short description of data set [4]: Pharmacokinetic study in rats. The class given is in vivo, rat. The note with it: 80 mg/kg i.p. The method in brief:
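Rats given 80 mg/kg i.p. in 0.5% MC, four animals per time point. Cardiac-puncture blood (5 ml) taken at sacrifice at 0.25, 0.5, 1, 1.5, 2 and 4 h. Plasma (3000g, 10 min) held at −80°C, chloroform-extracted with N-methyl VCD internal standard and assayed by GC/MS. Non-compartmental: observed Cmax, CL/F = Dose/AUC, V/F = CL/F divided by terminal slope.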

For data set [5], the system named is mice (formalin-induced paw licking). As to the kind of experiment: Formalin test. It counts as in vivo, mouse. The note with it: for reduction of licking-time AUC vs control, acute phase: acute phase 0–10 min; for reduction of licking-time AUC vs control, inflammatory phase: inflammatory phase 10–40 min; for ID50 (dose reducing the nociceptive response by 50% compared to control), acute phase / ID50 (dose reducing the nociceptive response by 50% compared to control), inflammatory phase: i.p.

The nature of data set [6]: Pharmacokinetic study in mice. The class given is in vivo, mouse. The note with it: 80 mg/kg i.p. The method in brief:
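Mice dosed 80 mg/kg i.p. (suspension in 0.5% MC), 4 per time point. Aortic blood collected after sacrifice at 0.25, 0.5, 1, 1.5, 2, 2.5 and 4 h. Heparinised plasma (3000g, 10 min) stored at −80°C. Chloroform extraction with N-methyl VCD internal standard, then GC/MS. Non-compartmental analysis: Cmax observed; CL/F = Dose/AUC; V/F = CL/F ÷ terminal slope.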

For data set [7] the following is noted: rats, 60 mg/kg, multisol solution, previous study; cited from earlier work.
Data set [8] relates to mice (carrageenan induced heat hyperalgesia). As to the kind of experiment: Carrageenan test, heat hyperalgesia. The class given is in vivo, mouse. The following applies: for paw thickness an hour following administration: carrageenan injected paw. The method in brief:
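Mice acclimated 1 h on a 30°C plate, then 25 μl carrageenan (20 mg/ml in saline) s.c. into left hind plantar paw. Test compound (10–70 mg/kg), VPA (100 mg/kg) or 0.5% MC given i.p. 15 min before testing at 3 h; Sal/MC and Carr/MC controls; blinded. Radiant heat (35% intensity): flinch latency, mean of two readings 5 min apart, ipsilateral minus contralateral.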

Another data set has as its system rat sciatic nerve. As to the kind of experiment: Sciatic nerve compound action potential. The following applies: 40 Hz.
The test system of data set [9] is mice (acetic-acid induced abdominal constriction). As to the kind of experiment: Acetic acid-induced abdominal constriction. The class given is in vivo, mouse. The following applies: for protective index (PI), writhing test: TD50 vs ED50. (An intraperitoneal irritant provokes the stretching counted in writhing tests.)
The next data set relates to mice. The note with it: mouse, in vivo, ip; cited from earlier work.
For data set [10], the system named is rats with SNL neuropathy. The following applies: rat, same paradigm; cited from earlier work.
The test system of data set [11] is mice (formalin-induced paw licking). The note with it: same test; cited from earlier work.
The mark [12] stands for this setting: sedation for the first 15 minutes after dosing.

Take `CC(C)Cc1ccc(C(C)C(=O)O)cc1` (stereo not drawn) [Ibuprofen, reference compound]: in [1] (100 mg/kg i.p., significant after 4 hours (p<0.05)), the “percent paw thickness following carrageenan injection” value is recorded as “decreased percent paw thickness”. Also, the “ED50 in the writhing model” value in data set [2] was 33 mg/kg.
On to `CNC(=O)CC1C(C)(C)C1(C)C` [MTMCD, N-methyl tetramethylcyclopropyl acetamide, reference compound], for which the “antiallodynic effect vs MC (positive control)” value with rats with SNL neuropathy [3] (80 mg/kg i.p.) is “antiallodynic effect significantly different than MC”.
Consider `CCCC(C(N)=O)C(C)CC` (stereo not drawn) [SPD, sec-Butylpropylacetamide], for which, in [4], the CL/F was determined as 15 mL/min/kg, the “peak plasma concentration (Cmax)” value amounted to 66.2 µg/mL and the volume of distribution is listed as 1.1 L/kg. Further, the signs of toxicity result in [4] (setting [12]) is reported as “not associated with any signs of toxicity except sedation”. Further, in data set [5] (mice), the “potency (effective dose) in the formalin test” value (“potency (effective dose)” below) is given as 70 mg/kg; the “ID50 (dose reducing the nociceptive response by 50% compared to control), acute phase” value was 39 mg/kg; the “ID50 (dose reducing the nociceptive response by 50% compared to control), inflammatory phase” value stood at 40 mg/kg. For the same compound, in data set [5] (mice, 70 mg/kg i.p.), the “reduction of licking-time AUC vs control, acute phase” value is given as 55% and the “reduction of licking-time AUC vs control, inflammatory phase” value turned out to be 74%. Besides, in data set [5] (ratio between ID50 and TD50, TD50 from White et al., 2012), the “protective index (PI), formalin test” value was 2.2. Moreover, the “percent paw thickness up to 24 hours following carrageenan injection” value in data set [1] (70 mg/kg i.p.) is listed as “did not decrease percent paw thickness”. For the same compound, in [6], the CL/F was found to be 28.3 mL/min/kg, the “peak plasma concentration (Cmax)” value worked out at 77.2 µg/mL and the volume of distribution is 0.9 L/kg. Also, in data set [6] (setting [12]), the signs of toxicity result is reported as “not associated with any signs of toxicity except sedation”. The CL/F in data set [7] is on record as 1.9. The “tactile allodynia compared to control” value with rats with SNL neuropathy [3] (60 and 80 mg/kg i.p., p<0.05) was “significantly reduced tactile allodynia”. In addition, in the data set on rats with SNL neuropathy [3] (i.p.), the “time to peak antiallodynic effect (TPE)” value came to 60 min. Moreover, the “ED50 (antiallodynic, SNL model)” value in the data set with rats with SNL neuropathy [3] (i.p., at TPE (60 min), 95% CI of 9–61 mg/kg) turned out to be 49 mg/kg. The “heat hyperalgesia, normalized mean withdrawal time vs Carr/MC” value in data set [8] (70 mg/kg i.p.) is listed as “statistically different from the Carr/MC group”. Besides, the “paw thickness an hour following administration” value in data set [8] is given as “Neither SPD nor VPA decreased paw thickness”. In addition, in [8] (i.p., at TPE, 95% CI 29.3–110), the “ED50 in the carrageenan model (heat hyperalgesia)” value is 49 mg/kg. In the data set on rat sciatic nerve (3mM, baseline 96.5%), the “ratio between last and first CAP (Δf), phasic stimulation” value amounted to 96%. Moreover, in the data set on rat sciatic nerve (3mM, baseline 100%), the “PAR of the first and last CAP normalized to baseline, phasic stimulation” value came out at 90%. Besides, the “protective index (PI), writhing test” value in data set [9] is reported as 2.2. Besides, in data set [9] (mice, 30, 50 and 70 mg/kg i.p., p<0.001), the “mean number of writhes” value is given as “significantly reduced”. Also, in data set [9] (mice, i.p.), the “dose of maximum efficacy in the writhing test” value is 30 mg/kg. Moreover, the “ED50 in the writhing test” value in [9] (mice, i.p., 95% CI 24.3–67 mg/kg (SPD), 18–61mg/kg (VPA)) was found to be 40 mg/kg.
`CCCC(CCC)C(=O)O` [VPA, valproic acid, reference compound]: the licking time result in [5] (mice, 70 mg/kg i.p.) is recorded as “unable to reduce the licking time significantly”. Moreover, the licking time result in data set [5] (mice, 100 mg/kg i.p.) is reported as “showed reduction in only one of the two phases evaluated”. Moreover, in data set [5] (mice, 300 mg/kg i.p.), the “reduction of licking-time AUC vs control, acute phase” value was 46% and the “reduction of licking-time AUC vs control, inflammatory phase” value came out at 75%. Moreover, in [5] (mice), the “ID50 (dose reducing the nociceptive response by 50% compared to control), acute phase” value is given as 136 mg/kg and the “ID50 (dose reducing the nociceptive response by 50% compared to control), inflammatory phase” value amounted to 113 mg/kg. The TD50 in the data set on mice was 391 mg/kg. Further, the “heat hyperalgesia vs Carr/MC” value in [8] (100 mg/kg i.p.) is reported as “not able to reduce heat hyperalgesia”. The “paw thickness an hour following administration” value in [8] is on record as “Neither SPD nor VPA decreased paw thickness”. In addition, in the data set on rats with SNL neuropathy [10], the “ED50 (antiallodynic, SNL model)” value is recorded as 269 mg/kg. Moreover, the ED50 in data set [9] (Mus musculus, ip, read-out: ED50 in the writhing test) stood at 44 mg/kg. The “protective index (PI), writhing test” value in data set [9] is 8.8. In data set [9] (mice, 50 and 100 mg/kg i.p.), the number of writhes result is “significantly reduced the number of writhes”.
As to `CC(=O)Oc1ccccc1C(=O)O` [aspirin], in data set [2], the “ED50 in the writhing model” value was 82 to 228 mg/kg.
Take `COc1ccc2c3c1O[C@H]1[C@@H](O)C=C[C@H]4[C@@H](C2)N(C)CC[C@@]341` [codeine]: the “potency (effective dose)” value in [11] was 25 to 50 mg/kg.
As for `NCC1(CC(=O)O)CCCCC1` [gabapentin], the “ED50 (antiallodynic, SNL model)” value in the data set on rats with SNL neuropathy [10] is 32 mg/kg.
Turning to `CCN(CC)CC(=O)Nc1c(C)cccc1C` [lidocaine, Lidocaine, reference compound], in the data set with rat sciatic nerve (1mM, baseline 100%), the “PAR of the first CAP normalized to baseline, phasic stimulation” value turned out to be 22.5% and the “PAR of the last CAP normalized to baseline, phasic stimulation” value is 14.7%.
On to `CN1CC[C@]23c4c5ccc(O)c4O[C@H]2[C@@H](O)C=C[C@H]3[C@H]1C5` [morphine], for which, in data set [11], the “potency (effective dose)” value is 5 to 10 mg/kg.
As for `CN1C(C(=O)Nc2ccccn2)=C(O)c2ccccc2S1(=O)=O` [piroxicam], the “ED50 in the writhing model” value in [2] was 100 mg/kg.

The values above are taken from publication PMC5352298 (Pharmacological research, 2016).
